Screening data (PubChem BioAssay)
Rows were chosen to be rich in hits. Some 3.1% of all compounds tested hit in one or more screens of this group.
S100A4 inh HTS = S100A4-myosin IIA interaction inhibition; AID 652163; P26447; S100A4/TAMRA-MyoIIA peptide fluorescence polarization; inhibition, % at 10.7 µM; 360,000 compounds, 0.14% hits;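 active means mean inhibition of at least 70% across replicates, with every replicate also reaching that level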
Target sequence (P26447 whole entry, looked up): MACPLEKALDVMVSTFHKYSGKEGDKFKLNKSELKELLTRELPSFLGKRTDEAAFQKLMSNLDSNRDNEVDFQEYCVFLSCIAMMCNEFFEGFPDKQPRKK
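Test system: S100A4 monomer protein. Medium: HEPES buffer with Ca2+, pH 7.2. Reagent: fluorescent myosin IIA peptide, 5 nM. Compound dosing: single-point compound testing. Timing: 5 min between mix addition and reading. Benchmarks: DMSO neutral and TFP positive wells.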
Ecoli rRNA inh = selective bacterial rRNA inhibition in E. coli; E. coli WT GFP vs humanized-ribosome RFP mutants, fluorescence, 24 h; active compounds read low; DMSO median 0, no signal -100; 350,000 compounds, 1.6% hits; AID 720706; GFP signal change (wild-type ribosome), % (test concentration not listed);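 active means significant combined selectivity score with lowered wild-type GFP, culture density cut under 30%, mutant RFP and density less affected; inactive means any of these conditions unmet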
ERAP1 HTS inh = ERAP1 (human) enzyme inhibition; AID 652197; recombinant ERAP1, Leu-AMC fluorescence, 60 min; inhibition, % at 10.7 µM; 340,000 compounds, 0.15% hits; Q9NZ08;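 active means mean replicate inhibition of at least 30%, or all replicates individually reaching that 30% level; inactive means mean below 30% and not every replicate reaching it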;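 further: 0% = neutral control wells and 100% = L-leucinethiol positive control wells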
CFTR F508del cor = CFTR F508del correction in bronchial cells; CFBE cells, YFP halide quenching; stimulated with forskolin plus potentiator P3; % fluorescence drop versus neutral controls; activity (quench increase), % at 7.58 µM; 350,000 compounds, 0.36% hits;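 active means mean added fluorescence quench of at least 8% versus neutral control, with both replicates also reaching 8%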;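 further: cells transiently co-express mutant CFTR-F508del with the halide-sensitive YFP; corrector assay measuring rescue of mutant channel to the surface after 24 h compound exposure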
SIRT5 inh = inhibitors of human sirtuin-5 desuccinylase. Q9NXA8. Purified SirT5, succinyl-peptide AMC, trypsin-coupled fluorescence. inhibition, % at 15 µM. 330,000 compounds, 1.1% hits; in the data active means inhibition above about 15%
Target sequence (Q9NXA8 whole entry, looked up): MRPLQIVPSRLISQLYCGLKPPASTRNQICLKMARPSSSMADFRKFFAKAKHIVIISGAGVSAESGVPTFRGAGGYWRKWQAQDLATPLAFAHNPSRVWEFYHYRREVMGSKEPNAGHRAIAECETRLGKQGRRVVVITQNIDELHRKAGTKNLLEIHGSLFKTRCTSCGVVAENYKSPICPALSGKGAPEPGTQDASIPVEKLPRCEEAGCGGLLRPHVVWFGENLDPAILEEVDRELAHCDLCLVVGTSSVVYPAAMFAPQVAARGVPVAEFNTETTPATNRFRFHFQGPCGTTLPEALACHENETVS
An asterisk follows results filed as active; . = no result shown.

SMILES	S100A4 inh HTS	Ecoli rRNA inh	ERAP1 HTS inh	CFTR F508del cor	SIRT5 inh
CO[C@H]1CN(C)C(=O)c2ccc(NC(C)=O)cc2OC[C@H](C)N(Cc2cncnc2)C[C@@H]1C	.	2	.	.	.
C[C@H](NC(=O)OCc1ccccc1)C(=O)NNC(=O)[C@H](C)NC(=O)OCc1ccccc1	-3	18	-6	-1	21*
O=C(COc1ccc(Cl)cc1)Nc1nnc(-c2ccco2)o1	6	-35*	-1	-4	-3
O=C(COc1ccc(C(=O)NCc2cccnc2)cc1)Nc1cccc(C(F)(F)F)c1	-1	-23*	-2	-3	3
COc1ccccc1/C=C/c1nc(S(=O)(=O)c2ccccc2)c(N2CCC(C(N)=O)CC2)o1	-9	7	1	-3	17*
CC(C)c1c(C(=O)N/N=C/c2cccnc2)nnn1-c1nonc1N	4	-20*	0	-2	0
CCCNC(=O)N1C[C@@H](C)[C@H](OC)CN(C)C(=O)c2cc(NS(C)(=O)=O)ccc2OC[C@@H]1C	-10	-1	0	1	-2
CSc1ncnc2c1ncn2CCCN[C@H](C)c1cccc2ccccc12	-4	2	-1	3	-1
Cc1ccccc1C(=O)NCC(=O)OCCCOC(=O)CNC(=O)c1ccccc1C	0	4	-1	1	-1
COc1cc(NC(=S)Nc2ncccc2C)cc(OC)c1OC	2	-21*	0	2	-1
COc1ccc(NC(=O)Nc2ccc3c(c2)C(=O)N([C@@H](C)CO)C[C@H](C)[C@H](CN(C)Cc2ccc(C(=O)O)cc2)OCCCC[C@H](C)O3)cc1	7	-4	-20	-1	2
CCOC(=O)N1CCN(C(=O)c2ccc3c(c2)N(Cc2cc(C)ccc2C)C(=O)c2ccccc2S3=O)CC1 (stereo unspecified)	1	-20*	2	0	0
O=C(C[C@H]1CC[C@H](NC(=O)C2CC2)[C@H](CO)O1)NCc1ccccc1Cl	9	3	0	0	-3
COc1ccc(C(=O)NC(=S)NCc2cccnc2)cc1Cl	4	-21*	-1	-1	-9
Cc1ccc(-c2nnc(Nc3ccc(OCC(N)=O)cc3)c3ccccc23)cc1S(N)(=O)=O	5	-13	4	-1	-2
O=C(c1ccncc1)N1C[C@@H]2[C@H](c3ccccc31)[C@H](CO)N2C(=O)Nc1cccc(F)c1	-3	-2	-1	0	18*
COc1ccc(CN(C)C[C@@H]2Oc3c(NC(=O)c4cc(C)nn4C)cccc3C(=O)N([C@@H](C)CO)C[C@H]2C)cc1	3	-6	3	-2	3
COc1ccc(S(=O)(=O)N(C)C[C@@H]2Oc3ccc(NC(=O)Nc4cccc5ccccc45)cc3C(=O)N([C@@H](C)CO)C[C@@H]2C)cc1	-7	-1	-6	-6	7
COc1ccc2c3c([nH]c2c1)[C@H](CO)N(C(=O)Nc1ccc(F)cc1)CC31CCN(S(=O)(=O)c2cccc(F)c2)CC1	-6	0	-3	5	6
C[C@@H]1CN([C@@H](C)CO)C(=O)c2cc(NC(=O)Nc3ccccc3)ccc2O[C@@H]1CN(C)C(=O)NC1CCCCC1	-13	-3	-3	0	-7
Cc1cc(=O)[nH]c(N/N=C/CCc2ccccc2)n1	-8	-27*	-2	.	0
C[C@H]1CN([C@@H](C)CO)C(=O)c2cccc(NC(=O)NC3CCCCC3)c2O[C@H]1CN(C)Cc1ccc(Cl)c(Cl)c1	8	-7	-1	2	-3
C[C@H](CO)N1C[C@H](C)[C@@H](CN(C)C(=O)NC2CCCCC2)Oc2cc(C#Cc3ccc(F)cc3)ccc2S1(=O)=O	2	0	4	8.5*	18*
C[C@H](CO)N1C[C@H](C)[C@@H](CN(C)C(=O)C2CCCCC2)Oc2ncc(-c3cccc(F)c3)cc2C1=O	5	-2	1	0	2
CCC(=O)N1CC2(C1)[C@H](c1ccccc1)[C@@H](CO)N2CC1CCOCC1	7	2	0	2	3
O=C(Nc1cccc(S(=O)(=O)N2CCCCC2)c1)c1ccc([N+](=O)[O-])o1	-1	-28*	-2	-13	-5
Cc1ccccc1N=Nc1ccc(O)c2ncccc12	-3	.	9	.	-1
COc1ccc(NC(=O)CCSc2nnnn2C)cc1	-1	9	1	-2	18*
